Assay outcomes (PubChem)
Rows were chosen to be rich in hits. Some 1.7% of all compounds tested hit in one or more screens of this group.
LMPTP inh – LMPTP phosphatase inhibitors, primary screen, biochemical, fluorescence intensity, uHTS. Low molecular weight phosphotyrosine protein phosphatase (Homo sapiens), P24666. recombinant LMPTP-A, OMFP fluorogenic substrate. inhibition, % at 20 µM. 360,000 compounds, 0.22% hits. AID 651560, 2012;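 active = compounds that cut the enzyme signal by at least half of the control window in the single-dose screen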
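Test system: LMPTP-A, protein tyrosine phosphatase of low molecular weight; Input: 0.625 nM enzyme; Incubation: 50 min dark incubation at room temperature; Signal: endpoint fluorescence intensity from OMFP dephosphorylation; Read-out basis: % inhibition versus control wells.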
Scp1 inh – Scp-1 phosphatase inhibitors, primary screen, biochemical, colorimetric, uHTS; Carboxy-terminal domain RNA polymerase II polypeptide A small phosphatase 1 (Homo …; Recombinant Scp1, phosphopeptide, malachite green phosphate absorbance; inhibition, % at 20 µM; 340,000 compounds, 0.88% hits; AID 493091, 2011;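 active = inhibition above about 50% at 20 µM, limit read from the data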
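Times: enzyme reaction 45 min at room temperature, colour 5 min, stabilisation 30 min. Material: SCP-1 catalytic fragment, aa 76-261. Medium: Acidic Tris acetate buffer with magnesium and detergent. Signal: colorimetric free-phosphate detection, absorbance 630 nm. Read-out basis: % inhibition of SCP-1 phosphate liberation. Reagent: Phosphorylated 17-residue peptide substrate.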
SUMO1 PPI mod – modulators of SUMO1 protein-protein interactions, primary screen, biochemical, uHTS | 360,000 compounds, 0.33% hits | SUMO1 binding to a labelled peptide, TR-FRET, 1 h | AID 602429, 2012 | inhibition, % at 20 µM; in the data active = inhibition above about 37%
Target sequence (P63165 whole entry, looked up): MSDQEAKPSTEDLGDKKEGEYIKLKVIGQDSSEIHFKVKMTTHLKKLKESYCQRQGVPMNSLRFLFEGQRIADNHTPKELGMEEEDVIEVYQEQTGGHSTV
DNMT1 block – human DNMT1 methyltransferase inhibitors, primary screen, biochemical, molecular beacon, fluorescence, HinP1I cleavage, uHTS; inhibition (reported as % activation of signal), % at 10 µM; DNA (cytosine-5)-methyltransferase 1 (Homo sapiens), P26358; 360,000 compounds, 0.83% hits; in the data active = inhibition above about 50%
STEP block – STEP phosphatase inhibitors, primary screen, biochemical, fluorescence intensity, uHTS; recombinant STEP, OMFP fluorogenic substrate; 360,000 compounds, 0.25% hits; inhibition, % at 20 µM; Tyrosine-protein phosphatase non-receptor type 5 (Homo sapiens), P54829;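 active = inhibition at 20 µM, scaled per plate between control wells, above about 37%, limit read from the data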
Target sequence (P54829 whole entry, looked up): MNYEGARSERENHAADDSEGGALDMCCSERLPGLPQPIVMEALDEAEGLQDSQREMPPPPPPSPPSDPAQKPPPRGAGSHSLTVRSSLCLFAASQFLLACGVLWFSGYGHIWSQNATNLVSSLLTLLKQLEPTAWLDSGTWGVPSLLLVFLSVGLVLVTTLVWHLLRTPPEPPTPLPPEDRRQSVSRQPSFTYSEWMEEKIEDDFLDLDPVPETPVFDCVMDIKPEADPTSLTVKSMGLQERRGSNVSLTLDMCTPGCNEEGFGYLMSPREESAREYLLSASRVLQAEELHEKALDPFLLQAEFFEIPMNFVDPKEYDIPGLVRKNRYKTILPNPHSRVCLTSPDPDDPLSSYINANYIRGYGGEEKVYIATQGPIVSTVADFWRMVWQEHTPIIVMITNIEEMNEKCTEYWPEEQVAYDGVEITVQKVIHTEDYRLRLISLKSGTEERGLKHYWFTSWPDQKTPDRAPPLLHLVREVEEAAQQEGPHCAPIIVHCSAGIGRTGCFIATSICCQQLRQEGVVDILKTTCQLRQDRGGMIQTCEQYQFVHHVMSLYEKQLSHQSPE
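System: isolated STEP enzyme; schedule: 20 min enzyme reaction at room temperature, protected from light; medium: Bis-Tris buffer pH 6.0, 2.5 mM DTT, 0.005% Tween 20; signal: fluorescence, 480/540 nm; dosing: single compound dose of 20 µM, 1% DMSO final; also added: OMFP substrate, 25 µM final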
Beacon interf DR – spectral interference with molecular beacon fluorescence, dose response, artefact control for DNMT1 inhibitor project, biochemical, fluorescent molecular beacon | 200 tested, under 10 active | IC50, µM | shares compounds with DNMT1 block | AID 602382, 2012 | spectral interference counter-screen; call rule not given here
DNMT1 confirm – DNMT1 methyltransferase inhibitor retest, confirmation, biochemical, molecular beacon, fluorescence, single concentration; AID 602385, 2012; 2,300 compounds, 8% hits; inhibition, % at 10 µM; shares compounds with DNMT1 block; DNMT1 molecular beacon HinP1I cleavage;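 active = average inhibition of at least 30% in the single-concentration confirmation test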
Beacon interf – counter-screen for DNMT1 inhibitors: spectral interference; shares compounds with DNMT1 block; DNMT1 molecular beacon spectral interference counterscreen, fluorescence 485/520; activation (fluorescence interference), % at 10 µM; 2,300 compounds, 1% hits;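 active = activation of at least 30% at 10 µM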;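 also: DNMT1 catalytic domain with a HinP1I cleavage step and a FAM/dabcyl DNA beacon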
Each line names hits and unclear results; the compound was inactive in the other large screens (follow-up assays come after a bar, where shown).

O=C(CC1C[C@H](C(=O)N2CCCCC2)[C@@]2(CCc3ccccc3)c3[nH]c4ccccc4c3CCN2C1=O)NCCC1=CCCCC1 (stereo partly specified)	DNMT1 block 60 | DNMT1 confirm inactive | Beacon interf inactive
COc1ccccc1-n1c2nc3ccccc3nc2c2c(=O)n(-c3cc(C)cc(C)c3)cnc21	none
Cc1cc(C)n(CCN(C)C(=O)c2cc(COc3c(F)cccc3F)on2)n1	DNMT1 block 51.0 | DNMT1 confirm inactive | Beacon interf inactive
O=c1cc(CN2CCN(c3ccc(F)cc3)CC2)c2cc3c(cc2o1)CCCC3	DNMT1 block 63.5 | DNMT1 confirm inactive | Beacon interf inactive
CNc1cccc(-c2ccccc2CO)n1	none (no result: Scp1 inh)
C#CCN(C[C@@H]1[C@@H](OC(=O)NCc2ccccc2F)[C@@H](OC(=O)NCc2ccccc2F)CN(C(=O)OC(C)C)N1C(=O)OC(C)C)S(=O)(=O)c1ccc(C)cc1	none (no result: Scp1 inh)
O=C1C2C3C=CC(CC3)C2C(=O)N1c1nccs1 (stereo unspecified)	DNMT1 block 61 | DNMT1 confirm inactive | Beacon interf inactive
Cn1c(N)c(C(=O)COC(=O)/C=C/c2cccc(Cl)c2)c(=O)n(C)c1=O	DNMT1 block 66 | DNMT1 confirm inactive | Beacon interf inactive
CNC(=O)CSc1nnc(SCCC(=O)O)s1	DNMT1 block 72.5 | DNMT1 confirm inactive | Beacon interf inactive
CCOc1ccc(C2NCCc3cc(OC)c(OC)cc32)cc1OC (stereo unspecified)	none
CCCC(=O)Nc1ccc(Cl)c(NC(=S)NC(=O)c2cc3ccccc3o2)c1	DNMT1 block 56 | DNMT1 confirm inactive | Beacon interf inactive
O=C(NCc1ccc2c(c1)OCO2)c1cc2ncc(Br)cn2n1	LMPTP inh 52, Scp1 inh 72, DNMT1 block 71 | DNMT1 confirm inactive | Beacon interf inactive
COc1ccc(-c2c(C)c3ccc(O)cc3oc2=O)cc1OC	none
Cc1cccc(-n2cnc(C(=O)N/N=C\c3ccc(Br)cc3)c2)n1	DNMT1 block 52 | DNMT1 confirm inactive | Beacon interf inactive
Cc1ccc(C)c(NC(=S)N(CCc2ccncc2)C(C)C)c1	none
NC(=O)c1ccccc1NC(=O)c1ccc2c(c1)OCO2	none
CC(C)OCCCNC(=O)c1c(N)n(/N=C/c2cccs2)c2nc3ccccc3nc12	DNMT1 block 60 | DNMT1 confirm inactive | Beacon interf inactive
COc1ccc(/C=N/NC(=O)c2ccc(NC(C)=O)cc2)cc1COc1ccc(F)cc1F	DNMT1 block 77 | DNMT1 confirm inactive | Beacon interf inactive
Cc1cccc(C)c1-n1cccc1/C=C1\SC(=S)N(c2cccc(C(=O)O)c2)C1=O	none
CCC(CC)NC(=O)C1CCN(c2ccc(S(=O)(=O)N3CCOCC3)cc2[N+](=O)[O-])CC1	none
CC(C)(C)OC(=O)N/N=C/c1cc(N=Nc2ccccc2)ccc1O	none
O=C(CSc1nnc(-c2ccc(F)cc2)o1)N1CCCC1	none
CC(C)Cn1c(N)c(C(=O)COC(=O)c2cc(-c3ccco3)nc3ccccc23)c(=O)n(C)c1=O	DNMT1 block 81 | DNMT1 confirm inactive | Beacon interf inactive
O=C(/C=C/c1ccco1)c1cccc([N+](=O)[O-])c1	DNMT1 block 62 | DNMT1 confirm inactive | Beacon interf inactive
Nc1c(C(=O)O)ccc2c1C(=O)c1ccccc1C2=O	none
Cc1ccc(CNC(=O)c2cc3c(=O)n4ccccc4nc3n(Cc3ccco3)c2=N)cc1	none
CN(Cc1ccc(Cl)cc1Cl)C(=O)CNC(=O)c1ccc2c(c1)OCO2	none
Cc1ccc(NC(=O)CN2C(=O)S/C(=C\c3ccccn3)C2=O)cc1C	none
CCC1(CC)C(=O)Nc2ccccc21	DNMT1 block 74.7 | DNMT1 confirm inactive | Beacon interf inactive
CCN(CC)c1ccc2cc(-c3nnc(-c4ccncc4)o3)c(=O)oc2c1	DNMT1 block 136 | DNMT1 confirm 88 | Beacon interf 61
C[C@H](CO)N1C[C@H](C)[C@@H](CN(C)C(=O)NC2CCCCC2)Oc2c(NS(=O)(=O)c3ccc(F)cc3)cccc2C1=O	none
CN1CCN(Cc2cc(=O)oc3cc4c(cc23)CCC4)CC1	none
CSc1ccc(Cl)c(C(=O)NNC(=O)c2cccs2)c1	none
CN1CCN(C(=S)C(=O)NCc2ccccc2)CC1	none
COc1cccc(-c2cc(=O)c3cc(NC(=O)c4ccc(Cl)cc4)ccc3[nH]2)c1	DNMT1 block 65 | DNMT1 confirm inactive | Beacon interf inactive
O=C(COC(=O)c1ccccc1Oc1ccccc1)NCc1ccco1	Scp1 inh 70, DNMT1 block 55 | DNMT1 confirm inactive | Beacon interf inactive
O=C(COC(=O)c1ccc(-c2nnc(-c3ccccc3)o2)cc1)c1ccccc1	DNMT1 block 54 | DNMT1 confirm inactive | Beacon interf inactive
COc1ccc(C(=O)Nc2ccc(C)cn2)c(OC)c1	DNMT1 block 73.8 | DNMT1 confirm inactive | Beacon interf inactive
CCOC(=O)c1c(NC(C)=O)sc2c(OCC(O)CN(CC)CC)c(Br)ccc12 (stereo unspecified)	DNMT1 block 76 | DNMT1 confirm inactive | Beacon interf inactive
CCCS(=O)(=O)NC(=O)C1(C)CCCN(C(=O)c2ccc(C(=O)OC)cc2)C1 (stereo unspecified)	none (no result: Scp1 inh)
O=C(CN1C(=O)S/C(=C\c2ccc(-c3cc(C(=O)O)ccc3Cl)o2)C1=O)Nc1ccc2c(c1)OCO2	LMPTP inh 74, SUMO1 PPI mod 114, DNMT1 block 97, STEP block 90 (no result: Scp1 inh) | Beacon interf DR inactive | DNMT1 confirm inactive | Beacon interf inactive
CCN1C(=O)N2C[C@H]3CON(C)[C@H]3C[C@H]2c2ccccc21	none (no result: Scp1 inh)
CCc1cccc(NC(=O)Cc2cn(C)c3ccccc23)c1	none
